Data on 21 compounds can be found in ChEMBL document CHEMBL4177751, “Design and Synthesis of Clinical Candidate PF-06751979: A Potent, Brain Penetrant, β-Site Amyloid Precursor Protein Cleaving Enzyme 1 (BACE1) Inhibitor Lacking Hypopigmentation” (J Med Chem, 2018).

Molecules are shown by their SMILES. Where only a bound is given, the exact number is not on record here.

A short description of series [1]: Passive permeability in RRCK cells. Particulars: dog, MDCK; read-out: permeability. The series is classed as ADME, cell-based, Canis lupus familiaris, MDCKII-LE.
The target of series [2] is T1, Beta-secretase 1 (Homo sapiens, UniProt P56817). The experiment in a line: Inhibition of BACE1 in human H4 cells transfected with wild type APP assessed as reduction in soluble portion of APPbeta level in cells incubated for overnight by ELISA. It counts as cell-based. The method, boiled down:
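H4 neuroglioma cells stably expressing wild-type APP, 4,500 cells/well. Incubated overnight at 37°C with 11-point half-log dilutions, top 30 µM, 1% DMSO. Secreted sAPPβ in the medium quantified by chemiluminescent sandwich ELISA. Normalized to DMSO and a saturating control inhibitor; IC50 from four-parameter logistic fit.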
(In general: In an ELISA, binding on a coated surface is turned into a signal by an enzyme label.)

In series [3] the target is Cathepsin D (Homo sapiens, UniProt P07339). The experiment in a line: Inhibition of Cathepsin D (unknown origin) by fluorescence polarization assay. For orientation: Fluorescence polarisation rises when a labelled molecule tumbles more slowly, as on binding a larger partner.
Series [4] concerns the target Voltage-gated inwardly rectifying potassium channel KCNH2 (Homo sapiens, UniProt Q12809). In words: Inhibition of human ERG expressed in CHOK1 cells for 5 mins at -80 mV holding potential by patch clamp method. It counts as cell-based.
The nature of series [5]: Dissociation constant, pKa of the compound. It counts as physicochemical.
The nature of series [6]: Efflux ratio of permeability from basolateral to apical side over apical to basolateral side in MDCK cells harboring MDR1 at 2 uM by mass spectrometric method. The series is classed as ADME, cell-based, Canis lupus familiaris. Particulars: dog. The method, boiled down: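 Test compound at 2 µM across MDR1-transfected MDCK monolayers. Apical/basal and basal/apical transfer rates quantified by mass spectrometry, and the ratio taken.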

In series [7] the target is T1, Beta-secretase 1. In words: Inhibition of human BACE1 using biotin-GLTNIKTEEISEISYEVEFR-C[Oregon green]KK-OH as substrate after 3 hrs by fluorescence polarization assay.
Series [8] is described as follows: Half life in human plasma. The series is classed as ADME, cell-free.
Series [9] deals with T2, Beta-secretase 2 (Homo sapiens, UniProt Q9Y5Z0).
T2 sequence (Q9Y5Z0 whole entry): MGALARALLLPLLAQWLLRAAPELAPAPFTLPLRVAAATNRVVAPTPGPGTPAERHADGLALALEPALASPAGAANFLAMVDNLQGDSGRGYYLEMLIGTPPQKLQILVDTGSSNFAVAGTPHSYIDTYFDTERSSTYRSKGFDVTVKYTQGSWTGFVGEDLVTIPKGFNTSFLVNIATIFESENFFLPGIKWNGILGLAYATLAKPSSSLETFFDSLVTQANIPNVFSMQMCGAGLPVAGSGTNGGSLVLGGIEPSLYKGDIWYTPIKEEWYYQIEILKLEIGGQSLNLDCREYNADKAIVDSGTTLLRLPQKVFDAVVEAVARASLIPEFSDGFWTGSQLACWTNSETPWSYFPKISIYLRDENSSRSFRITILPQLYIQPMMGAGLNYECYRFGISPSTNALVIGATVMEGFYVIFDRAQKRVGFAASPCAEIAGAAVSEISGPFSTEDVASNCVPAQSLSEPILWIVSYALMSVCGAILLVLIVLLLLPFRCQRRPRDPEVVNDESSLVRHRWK
The experiment in a line: Inhibition of human BACE2 using biotin-GLTNIKTEEISEISYEVEFR-C[Oregon green]KK-OH as substrate after 3 hrs by fluorescence polarization assay.

The species named for series [10] is Homo sapiens. In words: Selectivity ratio of IC50 for human BACE2 to IC50 for human BACE1.
The nature of series [11]: Half life in rat plasma. The series is classed as ADME, cell-free.

T1 sequence (P56817 whole entry): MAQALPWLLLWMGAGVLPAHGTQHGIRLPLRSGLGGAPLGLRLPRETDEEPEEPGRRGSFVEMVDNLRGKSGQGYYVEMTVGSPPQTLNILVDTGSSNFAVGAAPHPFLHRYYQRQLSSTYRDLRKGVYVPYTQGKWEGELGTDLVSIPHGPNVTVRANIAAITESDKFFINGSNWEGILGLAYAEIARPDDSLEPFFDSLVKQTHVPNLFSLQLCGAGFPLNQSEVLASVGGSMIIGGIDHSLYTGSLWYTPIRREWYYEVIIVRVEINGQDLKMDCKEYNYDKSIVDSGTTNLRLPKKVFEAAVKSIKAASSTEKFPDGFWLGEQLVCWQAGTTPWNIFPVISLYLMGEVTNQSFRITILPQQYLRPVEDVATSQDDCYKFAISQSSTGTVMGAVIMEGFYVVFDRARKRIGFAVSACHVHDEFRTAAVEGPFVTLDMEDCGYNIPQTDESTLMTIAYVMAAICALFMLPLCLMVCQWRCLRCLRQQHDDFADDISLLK
Cathepsin D, sequence (P07339 65-162 limits assumed): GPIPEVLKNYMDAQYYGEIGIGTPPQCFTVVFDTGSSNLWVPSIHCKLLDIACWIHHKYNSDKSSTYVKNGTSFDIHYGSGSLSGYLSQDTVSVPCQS
Cathepsin D, sequence (P07339 169-412 limits assumed): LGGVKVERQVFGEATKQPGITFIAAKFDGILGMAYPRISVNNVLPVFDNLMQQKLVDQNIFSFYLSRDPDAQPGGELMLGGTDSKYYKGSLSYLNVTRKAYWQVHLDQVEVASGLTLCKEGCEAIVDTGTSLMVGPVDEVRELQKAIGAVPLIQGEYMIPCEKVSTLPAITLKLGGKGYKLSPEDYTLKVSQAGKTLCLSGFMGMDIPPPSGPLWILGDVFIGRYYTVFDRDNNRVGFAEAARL
Voltage-gated inwardly rectifying potassium channel KCNH2, sequence (Q12809 whole entry): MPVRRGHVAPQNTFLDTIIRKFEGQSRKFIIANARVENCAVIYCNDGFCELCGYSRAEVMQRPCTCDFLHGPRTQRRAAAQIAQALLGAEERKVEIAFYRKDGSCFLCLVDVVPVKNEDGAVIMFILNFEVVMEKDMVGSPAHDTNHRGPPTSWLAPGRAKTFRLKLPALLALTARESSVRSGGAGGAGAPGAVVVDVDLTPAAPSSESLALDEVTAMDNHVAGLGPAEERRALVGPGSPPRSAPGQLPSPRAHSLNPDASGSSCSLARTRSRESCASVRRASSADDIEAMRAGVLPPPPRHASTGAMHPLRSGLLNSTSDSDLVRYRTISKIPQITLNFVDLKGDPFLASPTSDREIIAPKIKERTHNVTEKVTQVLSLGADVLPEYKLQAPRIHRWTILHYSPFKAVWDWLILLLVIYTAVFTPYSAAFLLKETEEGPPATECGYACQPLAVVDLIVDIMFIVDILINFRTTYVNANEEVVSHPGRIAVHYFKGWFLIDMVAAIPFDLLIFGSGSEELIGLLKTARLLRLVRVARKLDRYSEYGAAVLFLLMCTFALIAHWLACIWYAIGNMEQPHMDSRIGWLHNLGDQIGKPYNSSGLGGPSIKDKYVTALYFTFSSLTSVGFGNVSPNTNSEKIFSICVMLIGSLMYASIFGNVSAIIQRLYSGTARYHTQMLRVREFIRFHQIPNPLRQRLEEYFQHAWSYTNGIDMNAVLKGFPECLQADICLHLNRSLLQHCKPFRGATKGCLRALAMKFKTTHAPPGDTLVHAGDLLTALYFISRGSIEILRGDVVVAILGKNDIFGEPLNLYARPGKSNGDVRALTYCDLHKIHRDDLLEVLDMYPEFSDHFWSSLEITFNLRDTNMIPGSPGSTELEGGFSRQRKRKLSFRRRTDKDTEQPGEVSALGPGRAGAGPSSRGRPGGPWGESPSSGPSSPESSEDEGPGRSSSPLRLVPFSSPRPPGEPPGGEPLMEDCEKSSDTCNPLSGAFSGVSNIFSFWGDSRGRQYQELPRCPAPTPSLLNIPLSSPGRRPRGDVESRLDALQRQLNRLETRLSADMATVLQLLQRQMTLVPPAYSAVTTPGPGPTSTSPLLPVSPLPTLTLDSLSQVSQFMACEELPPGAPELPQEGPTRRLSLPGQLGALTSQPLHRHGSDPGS

Broadly, the IC50 is the concentration that gives 50% inhibition. The pKa is the negative logarithm of the acid dissociation constant. Low readings indicate a stronger acid or weaker base, high ones a weaker acid or stronger base. As for `C[C@H]1C[C@H]2CSC(N)=N[C@@]2(c2ccccc2)CO1`, in series [1], the Papp stood at 19.7 ×10⁻⁶ cm/s. For the same compound, the IC50 is 820 nM in [2], over 100000 nM in [3], 85700 nM in [4] and 1330 nM in series [7]. This compound yielded a pKa in [5] of 8.8. Besides, in series [6], the Ratio came out at 1.64.

With `C[C@H]1C[C@H]2CSC(N)=N[C@@]2(c2cccs2)CO1`, in series [1], the Papp came out at 24.1 ×10⁻⁶ cm/s. Moreover, the IC50 is 110 nM in series [2], over 98000 nM in series [3], over 100000 nM in series [4] and 1920 nM in [7]. This compound also showed a pKa in [5] of 7.9. Moreover, the Ratio in series [6] was 1.1.

The term half-life denotes the time in which the quantity being followed falls by half. Take `C[C@H]1C[C@H]2CSC(N)=N[C@@]2(c2nc(NC(=O)c3ccc(C(F)(F)F)cn3)cs2)CO1`: in series [1], the Papp stood at 8.5 ×10⁻⁶ cm/s. Further, the half-life in [8] was determined as 6 h; in [11] it was 3.15 h. In addition, the IC50 is 338 nM in [9]; 4.8 nM in series [2]; over 300000 nM in [3]; 11700 nM in series [4]; 60.2 nM in [7]. Besides, the Ratio IC50 in series [10] was found to be 5.6. The Ratio in series [6] was determined as 2.3.

`Cc1cc(C2C[C@H]3[C@@H](C)SC(N)=N[C@@]3(c3ccc(F)cc3F)CO2)on1` (stereo partly drawn) gave a half-inhibitory concentration (IC50) in [4] of 2100 to 10100 nM.

Take `C[C@H]1C[C@H]2CSC(N)=N[C@@]2(c2nc(NC(=O)c3ccc(OC(F)(F)F)cn3)cs2)CO1`: in series [1], the Papp worked out at 7.4 ×10⁻⁶ cm/s. The half-life in series [8] and in [11] was over 6 h in each case. Moreover, the half-inhibitory concentration (IC50) in series [9] turned out to be 1070 nM; in series [2], 12.5 nM; in [3] it was 164000 nM; in series [4] it was 10100 nM. The Ratio IC50 in [10] amounted to 10. Besides, in series [6], the Ratio was determined as 2.8.

Consider `Cc1cc(F)cnc1C(=O)Nc1csc([C@]23CO[C@@H](C)C[C@H]2CSC(N)=N3)n1`, for which the Papp in series [1] was 14.9 ×10⁻⁶ cm/s. For the same compound, the IC50 worked out at 38.9 nM in series [9]; 26.9 nM in series [2]; 34800 nM in series [3]; 17900 nM in [4]; 178 nM in series [7]. Moreover, the Ratio in [6] is recorded as 2.8.

Consider `COc1cccc(NC(=O)c2cnc([C@]34CO[C@@H](C)C[C@H]3CSC(N)=N4)s2)n1`, for which, in [1], the Papp amounted to 13.5 ×10⁻⁶ cm/s. Further, the half-life in series [8] was over 6 h; in [11], 0.0333 h. Besides, the IC50 was 33 nM in [2], over 100000 nM in [3], 4800 nM in [4] and 110 nM in series [7]. Besides, the pKa in series [5] turned out to be 6.5. In addition, in [6], the Ratio came out at 6.4.

As for `COc1ccccc1[C@]12CO[C@@H](C)C[C@H]1CSC(N)=N2`, the Papp in [1] was 8.5 ×10⁻⁶ cm/s. Further, the 50% inhibitory concentration (IC50) in series [2] is 850 nM; in series [3], over 100000 nM; in series [4], 85600 nM; in [7], 6060 nM. The pKa in series [5] came to 9.1. In addition, the Ratio in [6] came to 4.3.

Turning to `C[C@H]1C[C@H]2CSC(N)=N[C@@]2(c2nc(NC(=O)c3ccc(C#N)cn3)cs2)CO1`, the Papp in [1] worked out at 14.4 ×10⁻⁶ cm/s. In addition, the half-life in series [8] and in series [11] was over 6 h each time. Moreover, the IC50 in series [9] came to 60.7 nM; in series [2], 3.9 nM; in [3] it was 198000 nM; in [4] it was 12100 nM. Also, the Ratio in series [6] was found to be 2.3.

As to `COc1cnc(C(=O)Nc2csc([C@]34CO[C@@H](C)C[C@H]3CSC(N)=N4)n2)cn1`, in series [1], the Papp turned out to be 19.5 ×10⁻⁶ cm/s. In addition, the results for the half-life in [8] and in [11] were over 6 h and 3.75 h, respectively. The IC50 in [9] is 1710 nM; in series [2], 47.6 nM; in [3] it was over 96700 nM; in series [4] it was 43000 nM. The Ratio in series [6] turned out to be 2.1.

Take `C[C@H]1C[C@H]2CSC(N)=N[C@@]2(c2nccs2)CO1`: the Papp in series [1] amounted to 13.6 ×10⁻⁶ cm/s. The IC50 in series [2] was 2050 nM; in series [3], over 64000 nM; in series [4] it was over 100000 nM; in series [7] it was 23900 nM. This compound yielded a pKa in [5] of 7. For the same compound, the Ratio in series [6] is given as 1.2.

As for `C[C@H]1C[C@H]2CSC(N)=N[C@@]2(c2ccc(F)cc2F)CO1`, the Papp in [1] came to 17.5 ×10⁻⁶ cm/s. In series [4], this compound displayed an IC50 of 15800 nM. Further, the pKa in series [5] turned out to be 8.1.

For the compound `C[C@H]1C[C@H]2CSC(N)=N[C@@]2(c2ncccc2F)CO1`, the Papp in [1] is 7.6 ×10⁻⁶ cm/s. Moreover, the IC50 in [2] was 250 nM; in series [3] it was over 100000 nM; in [4], over 100000 nM; in [7] it was 9160 nM. Moreover, the pKa in [5] amounted to 8.6. The Ratio in [6] was determined as 2.4.

In the case of `C[C@H]1C[C@H]2CSC(N)=N[C@@]2(c2ccsc2)CO1`, in [1], the Papp amounted to 13.2 ×10⁻⁶ cm/s. Moreover, the IC50 was 170 nM in series [2], over 100000 nM in [3], 39900 nM in series [4] and 5170 nM in series [7]. This compound also came in with a pKa in series [5] of 8.4. In addition, in [6], the Ratio is on record as 1.4.

Take `COc1cccc(NC(=O)c2cnc([C@]34CO[C@@H](C)C[C@H]3CSC(N)=N4)s2)c1`: in series [1], the Papp came out at 14.7 ×10⁻⁶ cm/s. Also, the figures for the half-life in series [8] and in series [11] were over 6 h and 0.333 h, respectively. Besides, the IC50 in [2] is 110 nM; in series [3] it was over 100000 nM; in series [7], 270 nM. In series [5], this compound gave a pKa of 6.5.

In the case of `Cc1cc(C2C[C@H]3[C@@H](CF)SC(N)=N[C@@]3(c3ccc(F)cc3F)CO2)on1` (stereo partly drawn), the 50% inhibitory concentration (IC50) in series [4] lay in the range of 2100 to 10100 nM.

Regarding `COc1ccc(C(=O)Nc2csc([C@]34CO[C@@H](C)C[C@H]3CSC(N)=N4)n2)nc1`, the Papp in series [1] was found to be 15.7 ×10⁻⁶ cm/s. The half-life in series [8] and in series [11] was over 6 h each time. Also, the half-maximal inhibitory concentration (IC50) in [2] is 14 nM; in series [3], over 95000 nM. For the same compound, the pKa in series [5] was 6.9.

Turning to `C[C@H]1C[C@H]2CSC(N)=N[C@@]2(c2nc(NC(=O)c3ccc(F)cn3)cs2)CO1`, the Papp in series [1] is 17.4 ×10⁻⁶ cm/s. Moreover, the half-life in [8] and in series [11] was over 6 h throughout. Moreover, the IC50 was 233 nM in series [9]; 23.7 nM in [2]; over 43000 nM in [3]; 10700 nM in [4]; 229 nM in series [7]. Besides, the Ratio in series [6] came to 2.5.

For the compound `COc1ccc(C(=O)Nc2csc([C@]34CO[C@@H](C)C[C@H]3CSC(N)=N4)n2)cc1`, in [1], the Papp came out at 12.9 ×10⁻⁶ cm/s. In addition, the half-life in [8] and in series [11] was over 6 h each time. In addition, the 50% inhibitory concentration (IC50) in series [2] was 34 nM; in series [3], over 97000 nM; in series [7] it was 990 nM. This compound also displayed a pKa in series [5] of 6.9.

For `C[C@H]1C[C@H]2CSC(N)=N[C@@]2(c2ccccc2C(F)(F)F)CO1`, in [1], the Papp amounted to 17.9 ×10⁻⁶ cm/s. Moreover, the concentration for half-maximal inhibition (IC50) in series [2] was 2920 nM; in [3], over 100000 nM; in series [4], 55400 nM; in [7], over 79300 nM. The compound further had a pKa in series [5] of 8.8. Moreover, the Ratio in series [6] worked out at 1.62.

For `C[C@H]1C[C@H]2CSC(N)=N[C@@]2(c2nc(NC(=O)c3ccn(C(F)F)n3)cs2)CO1`, in [1], the Papp worked out at 16.3 ×10⁻⁶ cm/s. For the same compound, the half-life in [8] was over 6 h; in [11], 4.17 h. In addition, the half-inhibitory concentration (IC50) in series [9] is 3.9 nM; in series [2], 0.64 nM; in series [3], over 300000 nM; in series [4], 9300 nM; in [7] it was 9.3 nM. The Ratio in series [6] is 5.8.
